ChEMBL document CHEMBL1800059, “Spiroindane based amides as potent and selective MC4R agonists for the treatment of obesity” (Bioorg Med Chem Lett, 2010)

Tests used:
Melanocortin receptor 4 [1] = target: T1, Melanocortin receptor 4 (Homo sapiens, UniProt P32245); assay: Agonist activity at human MC4R expressed in CHO cells assessed as increase of alpha-MSH-stimulated cAMP release pretreated for 10 mins before alpha-MSH challenge measured after 40 mins; format: functional, cell-based
How it was run: (§1)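 Each value is the mean of at least three repeat measurements. Functional read-outs give EC50 with % maximal activation.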

[2] = Half life in Sprague-Dawley rat at 1 mg/kg, iv and 4 mg/kg, po; format: ADME, organism-based; settings: in vivo
Rattus norvegicus = assay: Dose-normalized AUC in Sprague-Dawley rat at 1 mg/kg, iv and 4 mg/kg, po; format: ADME, organism-based; settings: in vivo
Melanocortin receptor 4 [3] = target: T1, Melanocortin receptor 4; assay: Agonist activity at human MC4R expressed in CHO cells assessed as increase of alpha-MSH-stimulated cAMP release pretreated for 10 mins before alpha-MSH challenge measured after 40 mins relative to alpha-MSH; format: functional, cell-based; how it was run: as §1
[4] = Volume of distribution at steady state in Sprague-Dawley rat at 1 mg/kg, iv and 4 mg/kg, po; format: ADME, organism-based; settings: in vivo, read-out: Vdss
[5] = Agonist activity at human MC1bR expressed in CHO cells assessed as increase of alpha-MSH-stimulated cAMP release pretreated for 10 mins before alpha-MSH challenge measured after 40 mins relative to alpha-MSH; format: functional; how it was run: as §1
[6] = Oral bioavailability in Sprague-Dawley rat at 4 mg/kg; format: ADME, organism-based; settings: in vivo
[7] = Agonist activity at human MC1bR expressed in CHO cells assessed as increase of alpha-MSH-stimulated cAMP release pretreated for 10 mins before alpha-MSH challenge measured after 40 mins; format: functional, cell-based; how it was run: as §1
[8] = Clearance in Sprague-Dawley rat at 1 mg/kg, iv and 4 mg/kg, po; format: ADME, organism-based; settings: in vivo
Melanocortin receptor 4 [9] = target: T1, Melanocortin receptor 4; assay: Displacement of [125I]-NDP-R-MSH from human MC4R expressed in CHO cells after 1.5 hrs by scintillation counting; format: cell-based; how it was run: as §1

T1 sequence (P32245 whole entry): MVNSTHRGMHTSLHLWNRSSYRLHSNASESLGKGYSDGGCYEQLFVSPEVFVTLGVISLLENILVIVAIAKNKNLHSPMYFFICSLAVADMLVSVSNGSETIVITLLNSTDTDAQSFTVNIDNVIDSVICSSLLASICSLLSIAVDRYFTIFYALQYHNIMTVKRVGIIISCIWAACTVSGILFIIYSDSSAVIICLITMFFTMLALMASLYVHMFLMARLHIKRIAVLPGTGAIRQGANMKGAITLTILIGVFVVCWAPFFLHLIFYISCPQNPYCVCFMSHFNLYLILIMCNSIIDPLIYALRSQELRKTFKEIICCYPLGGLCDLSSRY

Row | SMILES | EC50 (Melanocortin receptor 4 [1]) [nM] | half-life [2] [h] | AUC/dose (Rattus norvegicus) [µM·h/mg/kg] | Activity (Melanocortin receptor 4 [3]) [%] | Vd [4] [L/kg] | bioavailability [6] [%] | EC50 [7] [nM] | clearance [8] [mL/min/kg] | IC50 (Melanocortin receptor 4 [9]) [nM] | Activity [5] [%]
1 | CCNC(=O)C(C)(C)[C@H]1CC2(CCN(C(=O)[C@@H]3CN(C(C)(C)C)C[C@H]3c3ccc(F)cc3F)CC2)c2cc(Cl)c(C)cc21 | 1.4 |  |  | 100 |  |  | 295 |  | 3.1 | 50
2 | CO[C@H]1CCN(C(=O)C(C)(C)[C@H]2CC3(CCN(C(=O)[C@@H]4CN(C(C)(C)C)C[C@H]4c4ccc(F)cc4F)CC3)c3cc(Cl)c(C)cc32)C1 | 1.2 |  |  | 112 |  |  | 102 |  | 2.3 | 71
3 | Cc1cc2c(cc1Cl)C1(CCN(C(=O)[C@@H]3CN(C(C)(C)C)C[C@H]3c3ccc(F)cc3F)CC1)C[C@@H]2C(C)(C)C(=O)N1CCC(F)(F)C1 | 3.8 |  |  | 96 |  |  | 285 |  | 2 | 54
4 | CCNC(=O)C(C)(C)[C@@H]1CC2(CCN(C(=O)[C@@H]3CN(C(C)(C)C)C[C@H]3c3ccc(F)cc3F)CC2)c2cc(Cl)c(C)cc21 | 32 |  |  | 96 |  |  | 1420 |  | 53 | 26
5 | Cc1cc2c(cc1Cl)C1(CCN(C(=O)[C@@H]3CN(C(C)(C)C)C[C@H]3c3ccc(F)cc3F)CC1)C[C@H]2C(C)(C)C(=O)NC1CC1 | 28 |  |  | 95 |  |  | 1120 |  | 55 | 20
6 | CNC(=O)C(C)(C)[C@@H]1CC2(CCN(C(=O)[C@@H]3CN(C(C)(C)C)C[C@H]3c3ccc(F)cc3F)CC2)c2cc(Cl)c(C)cc21 | 12 |  |  | 86 |  |  | 1380 |  | 47 | 38
7 | Cc1cc2c(cc1Cl)C1(CCN(C(=O)[C@@H]3CN(C(C)(C)C)C[C@H]3c3ccc(F)cc3F)CC1)C[C@H]2C(C)(C)C(=O)N(C)C | 53 |  |  | 80 |  |  | 5000 |  | 59 | 17
8 | CC(=O)NC(C)(C)[C@H]1CC2(CCN(C(=O)[C@@H]3CN(C(C)(C)C)C[C@H]3c3ccc(F)cc3F)CC2)c2cc(Cl)c(C)cc21 | 3.3 |  |  | 90 |  |  | 260 |  | 4.5 | 43
9 | CCN(CC)C(=O)C(C)(C)[C@H]1CC2(CCN(C(=O)[C@@H]3CN(C(C)(C)C)C[C@H]3c3ccc(F)cc3F)CC2)c2cc(Cl)c(C)cc21 | 1.7 |  |  | 81 |  |  | 168 |  | 2.6 | 67
10 | Cc1cc2c(cc1Cl)C1(CCN(C(=O)[C@@H]3CN(C(C)(C)C)C[C@H]3c3ccc(F)cc3F)CC1)C[C@@H]2C(C)(C)C(=O)NCCO | 1.3 |  |  | 100 |  |  | 83 |  | 2.6 | 56
11 | Cc1cc2c(cc1Cl)C1(CCN(C(=O)[C@@H]3CN(C(C)(C)C)C[C@H]3c3ccc(F)cc3F)CC1)C[C@H]2C(C)(C)C(=O)NCC(F)(F)F | 307 |  |  | 78 |  |  |  |  | 93 | 5
12 | CCN(C)C(=O)C(C)(C)[C@H]1CC2(CCN(C(=O)[C@@H]3CN(C(C)(C)C)C[C@H]3c3ccc(F)cc3F)CC2)c2cc(Cl)c(C)cc21 | 1.6 |  |  | 103 |  |  | 355 |  | 2.1 | 69
13 | Cc1cc2c(cc1Cl)C1(CCN(C(=O)[C@@H]3CN(C(C)(C)C)C[C@H]3c3ccc(F)cc3F)CC1)C[C@@H]2C(C)(C)C(=O)NC(C)(C)C | 9.9 |  |  | 76 |  |  | 1030 |  | 12 | 47
14 | Cc1cc2c(cc1Cl)C1(CCN(C(=O)[C@@H]3CN(C(C)(C)C)C[C@H]3c3ccc(F)cc3F)CC1)C[C@@H]2C(C)(C)C(=O)NCCF | 1.1 |  |  | 84 |  |  | 260 |  | 2.6 | 48
15 | Cc1cc2c(cc1Cl)C1(CCN(C(=O)[C@@H]3CN(C(C)(C)C)C[C@H]3c3ccc(F)cc3F)CC1)C[C@@H]2C(C)(C)C(=O)NC1CCOCC1 | 2.3 |  |  | 92 |  |  | 260 |  | 2.5 | 74
16 | Cc1cc2c(cc1Cl)C1(CCN(C(=O)[C@@H]3CN(C(C)(C)C)C[C@H]3c3ccc(F)cc3F)CC1)C[C@@H]2C(C)(C)C(=O)NC(C)C | 2.9 |  |  | 92 |  |  | 435 |  | 5.9 | 45
17 | Cc1cc2c(cc1Cl)C1(CCN(C(=O)[C@@H]3CN(C(C)(C)C)C[C@H]3c3ccc(F)cc3F)CC1)C[C@@H]2C(C)(C)C(=O)NCC(C)C | 27 |  |  | 92 |  |  | 2050 |  | 6.6 | 45
18 | Cc1cc2c(cc1Cl)C1(CCN(C(=O)[C@@H]3CN(C(C)(C)C)C[C@H]3c3ccc(F)cc3F)CC1)C[C@@H]2C(C)(C)C(=O)NCc1ccccc1 | 42 |  |  | 79 |  |  | 935 |  | 12 | 29
19 | Cc1cc2c(cc1Cl)C1(CCN(C(=O)[C@@H]3CN(C(C)(C)C)C[C@H]3c3ccc(F)cc3F)CC1)C[C@@H]2C(C)(C)C(=O)NC(C)(C)CO | 1.9 |  |  | 89 |  |  | 218 |  | 3.9 | 53
20 | CC(=O)N(C)C(C)(C)[C@H]1CC2(CCN(C(=O)[C@@H]3CN(C(C)(C)C)C[C@H]3c3ccc(F)cc3F)CC2)c2cc(Cl)c(C)cc21 | 4.3 |  |  | 83 |  |  | 270 |  | 2.5 | 41
21 | Cc1cc2c(cc1Cl)C1(CCN(C(=O)[C@@H]3CN(C(C)(C)C)C[C@H]3c3ccc(F)cc3F)CC1)C[C@@H]2C(C)(C)C(=O)N1CC[C@@H](F)C1 | 1.1 |  |  | 87 |  |  | 122 |  | 1.6 | 69
22 | Cc1cc2c(cc1Cl)C1(CCN(C(=O)[C@@H]3CN(C(C)(C)C)C[C@H]3c3ccc(F)cc3F)CC1)C[C@@H]2C(C)(C)C(=O)NCC(F)(F)F | 4.2 |  |  | 89 |  |  | 838 |  | 5.4 | 30

The next molecules have a lower EC50 (Melanocortin receptor 4 [1]) than those just listed; values first:

Row | EC50 (Melanocortin receptor 4 [1]) [nM] | half-life [2] [h] | AUC/dose (Rattus norvegicus) [µM·h/mg/kg] | Activity (Melanocortin receptor 4 [3]) [%] | Vd [4] [L/kg] | bioavailability [6] [%] | EC50 [7] [nM] | clearance [8] [mL/min/kg] | IC50 (Melanocortin receptor 4 [9]) [nM] | SMILES | Activity [5] [%]
23 | 0.87 | 5.14 | 0.39 | 108 | 6.95 | 24 | 255 | 17.2 | 0.71 | Cc1cc2c(cc1Cl)C1(CCN(C(=O)[C@@H]3CN(C(C)(C)C)C[C@H]3c3ccc(F)cc3F)CC1)C[C@@H]2C(C)(C)C(=O)N(C)C | 92
24 | 0.91 |  |  | 94 |  |  | 323 |  | 2.6 | CNC(=O)C(C)(C)[C@H]1CC2(CCN(C(=O)[C@@H]3CN(C(C)(C)C)C[C@H]3c3ccc(F)cc3F)CC2)c2cc(Cl)c(C)cc21 | 60
25 | 0.76 |  |  | 96 |  |  | 69 |  | 1.6 | Cc1cc2c(cc1Cl)C1(CCN(C(=O)[C@@H]3CN(C(C)(C)C)C[C@H]3c3ccc(F)cc3F)CC1)C[C@@H]2C(C)(C)C(=O)N1C[C@@H]2C[C@H]1CO2 | 72
26 | 0.98 |  |  | 106 |  |  | 203 |  | 1.4 | Cc1cc2c(cc1Cl)C1(CCN(C(=O)[C@@H]3CN(C(C)(C)C)C[C@H]3c3ccc(F)cc3F)CC1)C[C@@H]2C(C)(C)C(=O)N1CC[C@H](F)C1 | 68
27 | 0.8 |  |  | 95 |  |  | 243 |  | 2.2 | Cc1cc2c(cc1Cl)C1(CCN(C(=O)[C@@H]3CN(C(C)(C)C)C[C@H]3c3ccc(F)cc3F)CC1)C[C@@H]2C(C)(C)C(=O)NC1CC1 | 50
28 | 0.37 |  |  | 88 |  |  | 29 |  | 0.89 | Cc1cc2c(cc1Cl)C1(CCN(C(=O)[C@@H]3CN(C(C)(C)C)C[C@H]3c3ccc(F)cc3F)CC1)C[C@@H]2C(C)(C)C(=O)N1CC[C@H](O)C1 | 93
29 | 0.69 |  |  | 111 |  |  | 103 |  | 1.4 | CO[C@@H]1CCN(C(=O)C(C)(C)[C@H]2CC3(CCN(C(=O)[C@@H]4CN(C(C)(C)C)C[C@H]4c4ccc(F)cc4F)CC3)c3cc(Cl)c(C)cc32)C1 | 67
30 | 0.38 |  |  | 94 |  |  | 84 |  | 0.85 | Cc1cc2c(cc1Cl)C1(CCN(C(=O)[C@@H]3CN(C(C)(C)C)C[C@H]3c3ccc(F)cc3F)CC1)C[C@@H]2C(C)(C)C(=O)N1CCOCC1 | 66
31 | 0.25 |  |  | 98 |  |  | 33 |  | 0.53 | Cc1cc2c(cc1Cl)C1(CCN(C(=O)[C@@H]3CN(C(C)(C)C)C[C@H]3c3ccc(F)cc3F)CC1)C[C@@H]2C(C)(C)C(=O)N1CC[C@@H](O)C1 | 71
32 | 1 |  |  | 73 |  |  | 223 |  | 1.8 | Cc1cc2c(cc1Cl)C1(CCN(C(=O)[C@@H]3CN(C(C)(C)C)C[C@H]3c3ccc(F)cc3F)CC1)C[C@@H]2C(C)(C)C(=O)N1CCCC1 | 60
33 | 0.59 |  |  | 88 |  |  | 238 |  | 1.1 | Cc1cc2c(cc1Cl)C1(CCN(C(=O)[C@@H]3CN(C(C)(C)C)C[C@H]3c3ccc(F)cc3F)CC1)C[C@@H]2C(C)(C)C(=O)N1CCC1 | 72
